PLK1 inh – PLK1 (human) kinase inhibition; hit rate 0.53% among 97,000; recombinant PLK1 kinase, TR-FRET peptide phosphorylation; P53350; AID 619; inhibition, % at 10 µM;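 active = inhibition of 50% or more in the single-concentration screen; inactive = inhibition below 50%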;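 note: 0% = DMSO max control and 100% = H-89 dihydrochloride min control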
PLK1 PBD inh – inhibitors of human Plk1 polo box domain binding; hit rate 0.13% among 97,000; inhibition, %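 (tested at about 20 µM)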; Plk1 PBD phosphopeptide binding, fluorescence polarization; in the data active = inhibition above about 34%, passing the limit was not always enough
FAK blocker – inhibitors of human focal adhesion kinase | hit rate 0.84% among 97,000 | Q05397 | inhibition, %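 (tested at 7 µM)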 | biochemical FAK kinase activity assay;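 note: 0% = DMSO and 100% = reference compound high control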
EphB4 antag – EphB4-ephrin-B2 interaction antagonism; EphB4 LBD / TNYL-RAW-Alexa532 peptide, fluorescence polarization; inhibition, % at 7 µM; hit rate 0.15% among 97,000;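 active = inhibition above the screen-wide mean inhibition plus 3 SD, cut at about 15% in these data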;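 note: 0% = DMSO wells and 100% = excess unlabeled TNYL-RAW peptide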
HIV Rev-RRE inh – disrupts HIV-1 Rev binding to RRE RNA. hit rate 0.79% among 97,000. inhibition, % at 8 µM. P05866. Rev peptide-RRE RNA binding, FRET. AID 704;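 active = inhibition above the screen-wide mean plus 3 SD, cut at about 35% in these data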;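 note: 0% = median DMSO wells and 100% = median Neomycin B control wells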
Target sequence (P05866 whole entry, looked up): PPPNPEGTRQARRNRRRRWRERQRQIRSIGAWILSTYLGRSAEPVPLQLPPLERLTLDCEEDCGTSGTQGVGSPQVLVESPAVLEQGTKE
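Assay system: Labelled RRE RNA duplex and labelled Rev peptide | Times: 5 min preincubation and 15 min binding, 25 °C | Detection: FRET, ex 480 nm, em 540 and 671 nm | Evaluation: % inhibition of FRET ratio versus controls | Benchmarks: DMSO wells as 0% and neomycin B wells as 100% inhibition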
Cav3 T inh – blocks human Cav3.2 T-type calcium channel. Cav3.2-expressing cells, Fluo-4 calcium fluorescence FDSS; hits give low values. O95180. hit rate 4% among 100,000. AID 449739. B-score at 10 µM;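 active = single-dose well whose peak fluorescence ratio is a statistical outlier from its plate by either plate-standardised score or position-corrected B-score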
FAK inh confirm – confirmation of human focal adhesion kinase (FAK) inhibitors; AID 794; shares compounds with FAK blocker; FAK kinase biochemical inhibition assay; inhibition, % at 7 µM; hit rate 28% among 750
Starred values were filed as active, the others as inactive; . = no result shown; [ ] = another dose, or the depositor's remark. A selection: hits, their analogues and other compounds. The true share with any hit is near 5.3%. Cut-off read from the data, not from the text of the source, unless noted: active = inhibition above about 19%; inactive = the rest.

SMILES	PLK1 inh	PLK1 PBD inh	FAK blocker	EphB4 antag	HIV Rev-RRE inh	Cav3 T inh	FAK inh confirm
CN1/C(=N\O)c2cccc3cccc1c23	-9.0	-13.9	20.9*	-3.2	11.0	-4.38*	8.1
O=C(Nc1ccc(Br)cc1)C(c1ccccc1)c1ccccc1	.	.	.	.	.	0.0461	.
Cc1cc2c(c(=O)n1Cc1cccnc1)C(c1ccc(F)cc1)C(C#N)=C(N)O2 (centres undefined)	-5.2	-7.7	5.1	-1.9	2.8	0.958	.
Cc1cc([N+](=O)[O-])c2[nH]c(C(=O)N/N=C/c3ccccc3C(=O)O)c(-c3ccccc3)c2c1	-6.5	6.2	29.3*	2.0	-0.1	.	-5.0
CCC(=O)O[C@]1(C(=O)SCF)[C@H](C)C[C@H]2[C@@H]3C[C@H](F)C4=CC(=O)C=C[C@]4(C)[C@@]3(F)[C@@H](O)C[C@@]21C	.	.	.	.	.	-0.491	.
COc1cc2c(cc1NC(=O)CSc1nnc(Cc3cccs3)n1Cc1ccco1)oc1ccccc12	-5.7	-4.1	0.8	8.2	1.7	-3.06	.
CC(C)c1nc(SCC(=O)Nc2nc3c(s2)CCCC3)c2ccccc2n1	-1.9	10.1	19.6*	0.3	9.7	-3.08	8.1
N#Cc1cnn2c1nc(N1CCOCC1)c1ccccc12	-11.3	17.4	50.7*	4.7	-0.4	1.54	26.0*
COc1ccc([N+](=O)[O-])cc1COc1cc(C)cc2oc(=O)cc(-c3ccccc3)c12	9.0	-28.2	26.5*	0.6	7.5	-8.72*	21.8*
C=C(C)CN(CC)C(=O)COc1ccc(S(=O)(=O)Nc2ccc(OC)cc2)cc1	-16.1	12.6	29.8*	0.1	5.3	-0.63	-0.1
CC(C)=CCc1cc2c(=O)c3c(O)c4c(cc3oc2c(O)c1O)OC(C)C4(C)C (centres undefined)	.	.	.	.	.	-0.611	.
O=C(NCCSCc1ccco1)Nc1ccc(Cl)cc1	-11.1	3.1	0.1	7.1	0.1	.	.
Cc1c(CCO)c(=O)n(-c2ccccc2)n1S(=O)(=O)c1ccc(Cl)cc1	5.1	-4.7	-0.2	0.1	6.1	0.14	.
O=c1[nH]ncc2c3ccccc3n(Cc3ccccc3)c12	34.3	1.1	20.0*	2.9	12.3	-0.258	7.3
S=C1NC[C@H](c2ccccc2)N1CC1CCCCC1	.	.	.	.	.	0.177	.
CC1CCN(C(=O)c2cc(F)c(F)cc2Cl)CC1	-1.9	-5.8	3.5	2.8	-3.4	0.836	.
O=c1c(/C=N/O)c(Nc2ccccc2)nc2ccccn12	4.9	2.6	49.6*	-9.2	1.9	-1.77	31.5*
COC(=O)c1ccc(COc2ccc(/C=C(\C#N)c3nc4ccccc4[nH]3)cc2OC)o1	-7.8	-11.7	55.5*	1.2	3.1	-0.0488	22.6*
c1nc(N2CCOCC2)c2c3c(sc2n1)CCCC3	-12.0	-13.7	28.3*	7.3	3.0	.	-1.0
O=C(Nc1ccc(Cl)c(Cl)c1)OCCNC(=O)c1cccc(Cl)c1	-7.2	8.4	-1.4	0.2	9.3	-0.268	.
CCOC(=O)CC1=C(C(=O)OCC)C(c2cccs2)C(C#N)=C(N)O1 (centres undefined)	1.4	-18.6	4.4	3.9	-1.6	0.0584	.
CC1CC(N(C(=O)C2CC2)c2ccccc2)c2ccccc2N1C(=O)C1CC1 (centres undefined)	-1.4	-20.0	-0.6	6.0	2.5	-1.61	.
CC(C)(C)C(=O)Cn1c(=N)n(Cc2ccccc2)c2ccccc21	.	.	.	.	.	-4.14	.
COc1ccccc1N1CCN(CC(=O)NCC2CCCO2)CC1 (centres undefined)	-7.2	-13.7	1.1	-8.9	4.6	1.17	.
N#Cc1ccc(CSc2nnc(Cc3cccs3)n2Cc2ccco2)cc1	-14.6	-8.1	0.8	2.7	4.3	-1.72	.
O=C(Cc1cccs1)Nc1ccc(S(=O)(=O)N2CCCCC2)cc1	-6.2	7.0	22.8*	-7.3	-3.8	-3.72	9.0
CCCCOC(=O)Nc1cccc(Cl)c1C	-6.9	-20.9	0.4	3.5	9.8	-1.63	.
